Shown are actives, neighbours in structure and some others; about 4.1% of the full set was active somewhere.
ATG4B inh: blocks human ATG4B protease cleavage of LC3 substrate; 340,000 tested, 0.51% active; AID 504462; inhibition, % at 8.33 µM; ATG4B cleavage of LC3-PLA2, NBD-HPC fluorescence, 1 h; Q9Y4P1; in the data active = inhibition above about 40%
MC4R ag barr: activates human MC4R beta-arrestin recruitment. AID 540308. P32245. activation, % at 8.9 µM. 360,000 tested, 0.98% active. U2OS MC4R beta-arrestin complementation, luminescence; percent of melanotan II response, DMSO zero;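 active = activation above a per-plate cutoff, the mean activation of sample wells on that plate plus 3 SD, cut at about 8% in these data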
Target sequence (P32245 whole entry, looked up): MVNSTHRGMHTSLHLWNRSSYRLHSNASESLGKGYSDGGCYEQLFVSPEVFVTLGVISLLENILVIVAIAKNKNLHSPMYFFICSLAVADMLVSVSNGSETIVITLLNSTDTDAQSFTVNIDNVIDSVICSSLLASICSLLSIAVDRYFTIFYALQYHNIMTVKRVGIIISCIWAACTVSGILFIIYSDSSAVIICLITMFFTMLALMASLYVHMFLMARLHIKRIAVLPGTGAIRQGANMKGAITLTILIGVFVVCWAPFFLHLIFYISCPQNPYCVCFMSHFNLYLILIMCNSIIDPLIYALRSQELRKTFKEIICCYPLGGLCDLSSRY
MC4R antag cAMP: blocks human MC4R cAMP signaling. MC4R-expressing cells, MTII-stimulated cAMP, LANCE TR-FRET. inhibition, % at 6.5 µM. 360,000 tested, 0.48% active. AID 540295;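 active = inhibition above its plate's cutoff, the mean of tested wells on that plate plus 3 SD, cut at about 29% in these data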
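Material: human MC4R-expressing U2OS cells. Probe or stimulus: Melanotan II challenge. Dosing: 6.5 µM single dose. Times: 30-min compound, 1-h challenge, 1-h detection, room temperature. Technique: TR-FRET with Eu-cAMP and labeled anti-cAMP, 671 nm. Replication: singlicate.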
SMARCA2 act: increases SMARCA2 function in MMTV reporter cells; AID 652017; MG213 cells, MMTV-luciferase reporter, dexamethasone, overnight; 370,000 tested, 1% active; activation, % at 9.1 µM; in the data active = activation above about 7.8%
MPTP inh: permeability transition pore inhibition. isolated mouse mitochondria, Ca2+ swelling absorbance, 30 min. inhibition, % at 10 µM. 360,000 tested, 1.4% active;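 active = inhibition of 50% or more, scaled per plate between neutral and stimulator controls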
cAMP nonselect: nonselective cAMP signaling inhibitor, MC4R antagonist counter-screen | shares compounds with MC4R antag cAMP | parental U2OS, forskolin cAMP, LANCE TR-FRET | inhibition, % at 6.5 µM | 1,600 tested, 26% active;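 active = mean inhibition over triplicates above the low-control well mean plus 3 SD, set per campaign, cut at about 13% in these data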;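 also: signal is single emission at 671 nm which falls as cellular cAMP rises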
MC4R cAMP antag: human MC4R cAMP antagonism confirmation; 1,600 tested, 27% active; inhibition, % at 6.5 µM; MC4R-expressing cells, MTII-stimulated cAMP, TR-FRET; shares compounds with MC4R antag cAMP; in the data active = inhibition above about 29%
Numbers stand for hits; - = inactive; . = no result shown; ! = a repeat was not active.

SMILES | ATG4B inh | MC4R ag barr | MC4R antag cAMP | SMARCA2 act | MPTP inh | cAMP nonselect | MC4R cAMP antag
CCc1nnc(N/N=C/c2ccc(N3CCC(C)CC3)c([N+](=O)[O-])c2)n1N | - | - | - | - | - | . | .
Cc1cc(Br)ccc1NC(=O)CNC(=O)Cn1ncc(Cl)c(Cl)c1=O | - | - | 47 | - | - | 29 | 53
O=c1cc(CSc2nc3ccccc3[nH]2)c2ccccc2[nH]1 | - | - | - | - | - | . | .
Cc1ccccc1NC(=O)[C@@H]1CC(=O)O[C@@H]1c1ccccc1 | . | . | . | - | . | . | .
C[C@@H](/C=C/C(=O)OC(C)(C)C)Sc1ccc(C(C)(C)C)cc1 | . | . | . | - | . | . | .
COc1ccc(CNC(=O)CSc2nnc(NC(=O)C3CC3)s2)cc1 | - | - | 29.2 | - | - | - | -
COc1cccc(CNC(=S)OC2CCC23CCC(c2ccccc2)CC3)c1 (stereo not given) | . | . | . | - | . | . | .
CC(C)NC(=O)N[C@H]1C[C@@H]2O[C@H](CO)CC[C@@H]2O[C@@H]1CCc1ccc(-c2ccc(F)cc2)cc1 | . | . | . | - | . | . | .
COc1cc(S(=O)(=O)n2ccc(C)n2)ccc1Cl | - | - | 29 | - | - | - | -
CC(=O)N1CCC(C(=O)N2c3ccccc3N=C(c3ccc4c(c3)OCO4)C2C(=O)Nc2c(C)cccc2C)CC1 (stereo not given) | . | . | . | - | - | . | .
OC(c1ccccc1)(c1ccccc1)C1CCN(CCCOc2ccc(C(F)(F)F)cc2)CC1 | . | . | . | - | . | . | .
CCC(=O)N1CCc2cc(Br)c(S(=O)(=O)NCc3ccccc3OC)cc21 | . | . | . | - | . | . | .
N#Cc1ccc(S(=O)(=O)N2CCCc3nc(-c4ccccc4)ccc32)cc1 | . | . | . | - | . | . | .
Cc1cc(=O)[nH]c(N/N=C/c2c(F)c(F)c(F)c(F)c2F)n1 | - | - | 29 | - | - | 14 | -
CCN1CCN(C(=O)c2cc(S(=O)(=O)Nc3ccc(S(C)(=O)=O)cc3)ccc2Cl)CC1 | - | - | 30.4 | - | - | - | -
S=c1[nH]nc(-c2ccc3ccccc3n2)n1-c1cc(Cl)cc(Cl)c1 | - | - | 31.8 | - | - | - | -
COc1ccc(-c2nc(CS(=O)(=O)CC(=O)NCc3ccccc3OC)c(C)o2)cc1 | - | - | - | - | - | . | .
Cc1nc2ccc(Br)cc2c(-c2ccccc2)c1C(=O)O | - | - | 35 | - | - | 48 | 96
Cc1ccc(S(=O)(=O)NCC(=O)NCC(=O)OCc2c(F)cccc2Cl)cc1 | - | - | 33 | - | - | 27 | 40
Cc1cc(C)c2nc(Nc3nc(CSc4nc5ccccc5[nH]4)cc(=O)[nH]3)nc(C)c2c1 | - | - | - | - | - | . | .
CCOC(=O)Cn1nnnc1CN(Cc1ccccc1)Cc1cc2cc(CC)ccc2[nH]c1=O | - | - | 29.7 | - | - | - | -
CCn1c(-c2ccccc2)c(C(=O)CCl)c2ccccc21 | - | - | - | - | - | . | .
CC(NC(=O)Cn1ncc(Cl)c(Cl)c1=O)C12CC3CC(CC(C3)C1)C2 (stereo not given) | - | - | 81 | . | - | 32 | 46
O=C(O)Cn1cnc2c(OCc3ccccc3)ncnc21 | . | - | - | - | - | . | .
COc1cc(C(=O)OC2CCOC2=O)cc(Cl)c1OC (stereo not given) | - | - | 30 | - | - | 16 | 30
SMILES | ATG4B inh | MC4R ag barr | MC4R antag cAMP | SMARCA2 act | MPTP inh | cAMP nonselect | MC4R cAMP antag
CC(=O)OC1OCCOC1NC(=S)Nc1ccc(C)cc1 (stereo not given) | - | - | 32 | - | - | - | -
O=C(/C=C(\Nc1cccc(F)c1)c1ccccc1)c1ccccc1 | . | . | . | - | . | . | .
COc1ccc(-n2nnnc2S(=O)(=O)CC(=O)N2CCCCC2)cc1 | - | - | 39 | - | - | - | 51
C=CCN1[C@H](CC(C)C)COc2cc(F)ccc2S1(=O)=O | . | . | . | - | . | . | .
COc1ccc(OC(=O)N2C/C(=C/c3ccccc3)C(=O)/C(=C\c3ccccc3)C2)cc1 | - | - | 33.0 | - | - | 15.0 | -
COCCNc1nc(Oc2ccc(NC(C)=O)cc2)c2sc(-c3ccccc3)cc2n1 | . | - | 46.6 | - | - | - | -
N=c1c2c(ncn1Cc1ccco1)Oc1cc(O)ccc1C2c1ccccc1 (stereo not given) | - | - | 33.1 | - | - | - | -
Cc1cc(NS(=O)(=O)c2ccc(NC(=O)CSc3nnc(-c4cccnc4)n3-c3ccccc3)cc2)nc(C)n1 | . | . | . | - | . | . | .
COc1nc(-c2ccc(Cl)cc2)ccc1-c1noc(-c2ccco2)n1 | - | - | - | - | - | . | .
CCCOc1ccc(NCC(=O)Nc2ccc(C)cc2C)cc1 | - | - | - | - | - | . | .
C[C@@]12C(=O)N(Cc3ccccc3)CC(=O)N1[C@H]1c3ccccc3OC[C@@H]1[C@@H]2c1ccccc1 | - | - | 29.5 | - | - | - | -
COC(=O)[C@]12C[C@H](CC(=O)N3CCN(C(=O)C4CC4)CC3)C(=O)N(Cc3cccc4ccccc34)C1=C[C@H](C(C)(C)C)O[C@@H]2C | . | . | . | - | . | . | .
CNc1ccc(Br)cc(C(=O)/C=C/c2cccc(Cl)c2Cl)c1=O | - | - | - | - | - | . | .
C[C@H](O)[C@@H]1C(=O)N2CCc3c([nH]c4cccc(-c5ccccc5)c34)[C@@H]2C[C@@H]1N(C)C(=O)OCc1ccccc1 | . | . | . | - | . | . | .
COc1cc2c(cc1NC(=O)COC(=O)CNS(=O)(=O)c1ccc(C)cc1)oc1ccccc12 | - | - | 30 | - | - | - | 41
Cc1cc(N2CCNC[C@@H]2C)ccc1N1CCN(Cc2ccccc2)[C@H](C)C1 | . | . | . | - | . | . | .
CCN(CC)S(=O)(=O)c1cc(C(=O)Nc2nncs2)c(Cl)cc1Cl | - | - | 42.8 | - | - | 16.9 | 43.1
O=C(Nc1nnc(Cc2ccc([N+](=O)[O-])cc2)s1)Nc1ccccc1F | - | - | - | - | - | . | .
COCCCN1C(=O)[C@H](CC(=O)NCCc2ccccc2OC)[C@]2(C(=O)OC)CCCCC=C12 | . | . | . | - | . | . | .
C[C@H]1C2CC(OC(=O)Nc3ccc(C#N)cc3)C(C2)[C@H]2CCCCN21 (stereo not given in full) | . | . | . | - | . | . | .
CN1OC[C@@H]2CN(C(=S)Nc3cc(C(F)(F)F)cc(C(F)(F)F)c3)[C@H](c3ccccc3Br)C[C@@H]21 | . | . | . | - | . | . | .
Cc1ccc(SCCNC(=S)Nc2cc(C)ccc2C)cc1 | - | - | - | - | - | . | .
CC1(C)CC[C@]2(C(=O)O)CC[C@]3(C)C(=CC[C@@H]4[C@@]5(C)CC[C@H](O[C@@H]6O[C@H](C(=O)O)[C@@H](O)[C@H](O[C@@H]7OC[C@H](O)[C@H](O)[C@H]7O)[C@H]6O)C(C)(C)[C@@H]5CC[C@]43C)[C@@H]2C1 | - | - | 111 | - | - | 36 | -
CCOC(=O)c1c(N)sc(C(O)(C(F)(F)F)C(F)(F)F)c1-c1ccc(Cl)cc1 | - | - | - | - | - | . | .
O=C(NC(=S)Nc1ccc2c(c1)OCCO2)c1cccc(Br)c1 | - | - | - | - | - | . | .
CCOc1ccccc1OCC(=O)Oc1ccc(C)c(C)c1 | - | - | 29 | - | - | - | -
O=C(COC(=O)CNC(=O)c1ccc2c(c1)OCO2)Nc1ncc(Cl)cc1Cl | - | - | 29.5 | - | - | 14.1 | -
COc1cc(OC)cc(C(=O)N2CCN(Cc3ccccc3[N+](=O)[O-])CC2)c1 | - | - | 29 | - | - | - | -
COC(=O)c1ccc(NC(=O)c2ccc(NS(=O)(=O)c3cccc4cccnc34)cc2)cc1 | - | - | 29.7 | . | - | - | -

Screening results: PubChem, several laboratories
